# Calls of active or inactive are those of the source. The calls are words filed in the database; no cut-off is given here.
# B1: Type IV secretion-like conjugative transfer relaxase protein TraI (Escherichia coli (strain SMS-3-5 / SECEC)), B1LRJ1 Y16F (protein)
# chain: MMSIAQVRSAGSAGNFYTDKDNYYVLGSMGERWAGRGAEQLGLQGSVDKDVFTRLLEGRLPDGADLSRMQDGSNKHRPGYDLTFSAPKSVSMMAMLGGDKRLIDAHNQAVDFAVRQVEALASTRVMTDGQSETVLTGNLVMALFNHDTSRDQEPQLHTHAVVANVTQHNGEWKTLSSDKVGKTGFIENVYANQIAFGRLYREKLKEQVEALGYETEVVGKHGMWEMPGVPVEAFSGRSQTIREAVGEDASLKSRDVAALDTRKSKQHVDPEIKMTEWMQTLKETGFDIRAYRDAAEQRAYTRTQTPGPASQDGPDVQQAVTQAIAGLSERKVQFTYTDVLARTVGILPPEAGVIERARAGIDEAISREQLIPLDREKGLFTSGIHVLDELSVRALSRDIMKQNRVTVHPEKSVPRTAGYSDAVSVLAQDRPSLAIVSGQGGAAGQRERVAELVMMAREQGREVQIIAADRRSQMNLKQDERLSGELITGRRQLLEGMAFTPGSTVIVDQGEKLSLKETLTLLDGAARHNVQVLITDSGQRTGTGSALMAMKDAGVNTYRWQGGEQRPATIISEPDRNVRYARLAGDFAASVKAGEESVAQVSGVREQAILTQAIRSELKTQGVLGHQEVTMTALSPVWLDSRSRYLRDMYRPGMVMEQWNPETRSHDRYVIDRVTAQSHSLTLRDAQGETQVVRISSLDSSWSLFRPEKMPVADGERLRVTGKIPGLRVSGGDRLQVASVSEDAMTVVVPGRAEPASLPVADSPFTALKLENGWVETPGHSVSDSAKVFAAVTQMAMDNATLNGLARSGRDVRLYSSLDETRTAEKLARHPSFTVVSEQIKAHAGETSLETSISLQKAGLHTPAQQAIHLALPVLESKKLAFSMVDLLTEAKSFAAEGTGFTELGGEINAQIKRGDLLYVDVAKGYGTGLLVSRASYEAEKSILRHILEGKEAVTPLMERVPGELMEKLTSGQRAATRMILETSDRFTVVQGYAGVGKTTQFRAVMSAVNMLPESMRPRVVGLGPTHRAVGEMRSAGVDAQTLASFLHDTQLQQRSGETPDFSNTLFLLDESSMVGNTDMARAYALIAAGGGRAVASGDTDQLQAIAPGQPFRLQQTRSAADVAIMKEIVRQTPELREAVYNLINRDVERALSGLERVKPSQVPRLEGAWAPEHSVMEFSHSQEAKLAEAQQKAMLKGEAFPDVPMTLYEAIVRDYTGRTPEAREQTLIVTHLNEDRRVLNSMIHDAREKAGELGKEQVMVPVLNTANIRDGELRRLSTWETHRDALVLVDNVYHRIAGISKDDGLITLEDAEGNTRLISPREAVAEGVTLYTPDTIRVGTGDRMRFTKSDRERGYVANSVWTVTAVSGDSVTLSDGQQTRVIRPGQERAEQHIDLAYAITAHGAQGASETFAIALEGTEGNRKQMAGFESAYVALSRMKQHVQVYTDNRQGWTDAINNAVQKGTAHDVFEPKPDREVMNAERLFSTARELRDVAAGRAVLRQAGLAGGDSPARFIAPGRKYPQPYVALPAFDRNGKSAGIWLNPLTTDDGNGLRGFSGEGRVKGSGDAQFVALQGSRNGESLLADNMQEGVRIARDNPDSGVVVRIAGEGRPWNPGAITGGRVWGDIPDNSVQPGAGNGEPVTAEVLAQRQAEEAIRRETERRADEIVRKMAENKPDLPDGKTEQAVREIAGQERDRAAITEREAALPESVLRESQREREAVREVARENLLQERLQQMERDMVRDLQKEKTLGGD
# What was measured:
# [1] = target: T1, Type IV secretion-like conjugative transfer relaxase protein TraI (Escherichia coli (strain SMS-3-5 / SECEC), UniProt B1LRJ1, Y16F); assay: Inhibition of Escherichia coli F plasmid TraI relaxase Y16F mutant assessed as oriT ssDNA cleavage by competitive inhibition assay
# How it was run: (§1)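 Truncated F plasmid TraI (residues 1–300, Y16F) was expressed in E. coli at 30°C as an intein–chitin-binding-domain fusion, purified on chitin resin and released by DTT cleavage. Biotinylated oriT ssDNA was either fluorescein end-labelled or hybridised after the reaction to an end-labelled probe. Reactions ran at 37°C, were stopped with SDS/EDTA at 80°C, and were read on streptavidin-coated plates.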
# Escherichia coli [2] = assay: Cytotoxicity against streptomycin-resistant F plasmid deficient Escherichia coli JS4; format: functional, organism-based
# How it was run: (§2)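 Donor and recipient strains were kept separate and exposed to inhibitor for 100 min. Inhibitor was added at the start and removed before selection. Surviving cells were counted on antibiotic-selective agar plates, or in antibiotic-containing medium by an oxygen-quenched fluorophore gel assay in which fluorescence is proportional to live cells. EC50 was determined from cell counts.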
# [3] = system: Type IV secretion-like conjugative transfer relaxase protein TraI (Escherichia coli (strain SMS-3-5 / SECEC)), B1LRJ1 [Y16F]; assay: (§3) Inhibition of Escherichia coli F plasmid TraI relaxase Y16F mutant assessed as oriT ssDNA cleavage at 200 nM
# Escherichia coli [4] = assay: Selectivity ratio, ratio of EC50 for Escherichia coli JS4 to EC50 for Escherichia coli JS10; format: functional
# How it was run: (§4)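 Each ratio divides one EC50 by another. The EC50s come from 100-min inhibitor exposures: separate donor and recipient survival assays, and a 1:9 donor:recipient liquid mating assay. Viable or transconjugant cells were counted on selective agar or by oxygen-quenched fluorescence in antibiotic medium.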
# Escherichia coli [5] = assay: Selectivity ratio, ratio of EC50 for Escherichia coli JS4 to ratio of EC50 for inhibition of conjugate DNA transfer between Escherichia coli JS10 and Escherichia coli JS4; format: functional; how it was run: as §4
# Escherichia coli [6] = assay: Selectivity ratio, ratio of EC50 for inhibition of conjugate DNA transfer between Escherichia coli JS10 and Escherichia coli JS4 to EC50 for Escherichia coli JS10; format: functional; how it was run: as §4
# [7] = system: Type IV secretion-like conjugative transfer relaxase protein TraI (Escherichia coli (strain SMS-3-5 / SECEC)), B1LRJ1 [Y16F]; assay: as §3; remark: listed apart in the source
# Escherichia coli [8] = assay: Inhibition of conjugate DNA transfer between tetracycline-resistant F plasmid positive Escherichia coli JS10 to streptomycin-resistant F plasmid deficient Escherichia coli JS4; format: functional, organism-based
# How it was run: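 F+ donor and F− recipient E. coli were mixed 1:9 in dilute liquid medium with increasing inhibitor concentrations for 100 min. Inhibitor was removed before transconjugants were selected with antibiotics. Transconjugants were counted as colonies on agar, or by oxygen-biosensor fluorescence in antibiotic medium. EC50 for DNA transfer was derived from the counts.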
# Escherichia coli [9] = assay: Selectivity ratio, ratio of EC50 for Escherichia coli JS10 to ratio of EC50 for inhibition of conjugate DNA transfer between Escherichia coli JS10 and Escherichia coli JS4; format: functional; how it was run: as §4
# Escherichia coli [10] = assay: Cytotoxicity against tetracycline-resistant F plasmid positive Escherichia coli JS10; format: functional, organism-based; how it was run: as §2
# [11] = target: T1, Type IV secretion-like conjugative transfer relaxase protein TraI; assay: Inhibition of Escherichia coli F plasmid TraI relaxase Y16F mutant assessed as oriT ssDNA cleavage by uncompetitive inhibition assay; how it was run: as §1
# [12] = substrate: O=P(O)(O)NP(=O)(O)O; assay: Activity of Escherichia coli F plasmid TraI relaxase Y16F mutant assessed as oriT ssDNA cleavage; how it was run: as §1
Molecule,Ki [1] [nM],EC50 (Escherichia coli [2]) [µM],Activity [3],Ratio EC50 (Escherichia coli [4]),Ratio EC50 (Escherichia coli [5]),Ratio EC50 (Escherichia coli [6]),Activity [7],EC50 (Escherichia coli [8]) [µM],Ratio EC50 (Escherichia coli [9]),EC50 (Escherichia coli [10]) [µM],Ki [11] [nM],Km [12] [µM],Vmax [12] [nM/s]
O=P(O)(O)C(Cl)(Cl)P(=O)(O)O [CLODRONIC ACID],3,3000,Active,330,26000,0.013,inactive,0.11,78,9,–,–,–
NCCCCCC(O)(P(=O)(O)O)P(=O)(O)O,–,–,inactive,–,–,–,inactive,–,–,–,–,–,–
COP(=O)(OC)c1ccccc1P(=O)(OC)OC,–,–,–,1500000,7100,210,inactive,14,0.0048,0.068,–,–,–
O=P(O)(O)CN(CP(=O)(O)O)CP(=O)(O)O,–,–,–,–,–,–,inactive,–,–,–,–,–,–
CC(O)(P(=O)(O)O)P(=O)(O)O [ETIDRONIC ACID],3,370,Active,38,1100,0.034,inactive,0.33,30,10,–,–,–
O=P(O)(O)NP(=O)(O)O [IMIDODIPHOSPHATE],2,620,–,1400,20,–,inactive,10,0.014,0.43,2.7,–,–
O=C(O)CN(CP(=O)(O)O)CP(=O)(O)O,–,–,–,–,–,–,inactive,–,–,–,–,–,–
O=P(O)(O)CP(=O)(O)O [MEDRONIC ACID],3,870,–,1700,20,0.68,inactive,0.35,1.5,0.51,–,–,–
NCCC(O)(P(=O)(O)O)P(=O)(O)O [PAMIDRONIC ACID],–,> 10000,inactive,–,–,–,inactive,> 10000,–,> 10000,–,–,–
CC1(C)S[C@@H]2[C@H](NC(=O)[C@H](N)c3ccccc3)C(=O)N2[C@H]1C(=O)O,–,–,–,–,–,–,inactive,–,–,–,–,–,–
O=P(O)(O)CNCP(=O)(O)O [IMINOBIS(METHYLPHOSPHONIC ACID)],–,5000,–,330000,9000,36,inactive,0.58,0.028,0.016,–,–,–
O=P(O)(O)CCCCP(=O)(O)O,–,–,–,–,–,–,inactive,–,–,–,–,–,–
B1,–,–,–,–,–,–,–,–,–,–,–,0.294,0.51

# Source: ChEMBL document CHEMBL1147039, “Disrupting antibiotic resistance propagation by inhibiting the conjugative DNA relaxase” (Proc Natl Acad Sci U S A, 2007)
